Experimental data: ChEMBL document CHEMBL1136799, “Design and synthesis of pyrrolidine-5,5'-trans-lactams (5-oxo-hexahydropyrrolo[3,2-b]pyrroles) as novel mechanism-based inhibitors of human cytomegalovirus protease. 4. Antiviral activity and plasma stability” (J Med Chem, 2003)

Assays:
[1] = Compound was tested for its stability in human plasma; type: ADME, organism-based
[2] = biological target: T1, Capsid scaffolding protein (Human cytomegalovirus (strain AD169) (HHV-5) (Human herpesvirus 5), UniProt P16753); test: Inhibition of human cytomegalovirus protease in HCMV pNA assay.; set-up: species or system Human herpesvirus 5 strain AD169
T1 sequence (P16753 whole entry): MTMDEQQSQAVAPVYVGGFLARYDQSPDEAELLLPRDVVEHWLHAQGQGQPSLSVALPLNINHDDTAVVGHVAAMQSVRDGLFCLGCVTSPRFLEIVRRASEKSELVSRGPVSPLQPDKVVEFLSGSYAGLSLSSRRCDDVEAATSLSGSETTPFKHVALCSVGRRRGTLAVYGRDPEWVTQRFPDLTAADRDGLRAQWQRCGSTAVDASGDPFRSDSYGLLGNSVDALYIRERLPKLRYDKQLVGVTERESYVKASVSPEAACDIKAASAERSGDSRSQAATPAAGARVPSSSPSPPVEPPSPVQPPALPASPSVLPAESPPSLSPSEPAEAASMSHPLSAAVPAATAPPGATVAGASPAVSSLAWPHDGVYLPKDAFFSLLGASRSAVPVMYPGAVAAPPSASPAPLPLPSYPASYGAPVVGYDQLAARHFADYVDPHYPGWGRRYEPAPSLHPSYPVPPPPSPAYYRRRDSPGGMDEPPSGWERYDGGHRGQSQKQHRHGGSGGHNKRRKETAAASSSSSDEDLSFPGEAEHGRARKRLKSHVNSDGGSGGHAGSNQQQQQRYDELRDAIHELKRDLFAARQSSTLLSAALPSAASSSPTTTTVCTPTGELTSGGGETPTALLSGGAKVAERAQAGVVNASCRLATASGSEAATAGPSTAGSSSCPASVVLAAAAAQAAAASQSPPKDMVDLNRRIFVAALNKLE

[3] = biological target: T1, Capsid scaffolding protein; test: Potency against human cytomegalovirus protease in HCMV pNA assay; set-up: species or system Human herpesvirus 5 strain AD169
[4] = tested on: Vero; test: Growth inhibition of cytomegalovirus in Vero cells; type: functional, Human betaherpesvirus 5
[5] = tested on: Human betaherpesvirus 5; test: Concentration required to inhibit human cytomegalovirus HCMV-AD169 in ELISA assay
[6] = biological target: T2, Acetylcholinesterase (Homo sapiens, UniProt P22303); test: Concentration of compound required to inhibit Acetylcholinesterase
T2 sequence (P22303 whole entry): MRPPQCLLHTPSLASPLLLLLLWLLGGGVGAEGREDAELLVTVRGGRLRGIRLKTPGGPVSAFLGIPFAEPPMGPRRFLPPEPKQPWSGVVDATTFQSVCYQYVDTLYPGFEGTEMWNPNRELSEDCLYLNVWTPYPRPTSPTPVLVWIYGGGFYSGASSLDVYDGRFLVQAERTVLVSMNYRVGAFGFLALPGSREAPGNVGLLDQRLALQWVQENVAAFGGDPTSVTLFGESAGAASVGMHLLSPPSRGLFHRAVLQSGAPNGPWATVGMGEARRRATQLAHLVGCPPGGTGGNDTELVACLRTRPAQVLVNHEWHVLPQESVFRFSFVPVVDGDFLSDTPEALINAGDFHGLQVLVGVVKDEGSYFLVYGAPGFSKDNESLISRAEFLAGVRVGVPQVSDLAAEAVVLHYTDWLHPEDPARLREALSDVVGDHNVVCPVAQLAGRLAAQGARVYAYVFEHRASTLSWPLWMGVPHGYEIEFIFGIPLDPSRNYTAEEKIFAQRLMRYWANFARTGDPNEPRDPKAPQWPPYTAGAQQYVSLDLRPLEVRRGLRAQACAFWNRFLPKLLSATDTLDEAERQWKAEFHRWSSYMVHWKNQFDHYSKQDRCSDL

[7] = Concentration of compound required to inhibit elastase
[8] = biological target: T3, Prothrombin (Homo sapiens, UniProt P00734); test: Concentration of compound required to inhibit thrombin
[9] = tested on: Human betaherpesvirus 5; test: Concentration required to inhibit human cytomegalovirus HCMV-AD169 in ELISA assay; remark: listed apart in the source
[10] = Clearance value in dog; type: ADME, organism-based, Canis lupus familiaris; conditions: in vivo
Procedure, shortened: (§1)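 Dog pharmacokinetics after intravenous administration, with plasma clearance, volume of distribution and half-life derived from plasma drug levels.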

[11] = Clearance value in guinea pig; type: ADME, organism-based, Cavia porcellus; conditions: in vivo
Procedure, shortened: (§2)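 Guinea-pig pharmacokinetics after intravenous dosing, with plasma clearance, volume of distribution and half-life. Drug levels were also measured in brain and vitreous humor.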

[12] = species on record: Canis familiaris; test: AUC 0-inf in dog; type: ADME, organism-based, Canis lupus familiaris, Plasma; set-up: time infinity; conditions: in vivo
[13] = species on record: Cavia porcellus; test: AUC 0-inf in guinea pig; type: ADME, organism-based, Plasma; set-up: time infinity; conditions: in vivo
[14] = species on record: Canis familiaris; test: AUC 0-t in dog; type: ADME, organism-based, Canis lupus familiaris, Plasma; conditions: in vivo
[15] = species on record: Cavia porcellus; test: AUC 0-t in guinea pig; type: ADME, organism-based, Plasma; conditions: in vivo
[16] = C max in dog; type: ADME, organism-based, Canis lupus familiaris; conditions: in vivo
[17] = C max in guinea pig; type: ADME, organism-based, Cavia porcellus; conditions: in vivo
[18] = Steady state distribution value in dog; type: ADME, organism-based, Canis lupus familiaris; conditions: in vivo, read-out: Vdss; procedure, shortened: as §1
[19] = Steady state distribution value in guinea pig; type: ADME, organism-based, Cavia porcellus; conditions: in vivo, read-out: Vdss; procedure, shortened: as §2
[20] = T 1/2 in dog; type: ADME, organism-based, Canis lupus familiaris; conditions: in vivo; procedure, shortened: as §1
[21] = T 1/2 in guinea pig; type: ADME, organism-based, Cavia porcellus; conditions: in vivo; procedure, shortened: as §2
[22] = T max in dog; type: ADME, organism-based, Canis lupus familiaris; conditions: in vivo
[23] = T max in guinea pig; type: ADME, organism-based, Cavia porcellus; conditions: in vivo
[24] = Bioavailability in dog; type: ADME, organism-based, Canis lupus familiaris; conditions: in vivo
Procedure, shortened: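 Oral bioavailability in dog, set against intravenous administration in the same study.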

[25] = biological target: T2, Acetylcholinesterase; test: Concentration required to inhibit Acetylcholinesterase
[26] = Concentration required to inhibit elastase
[27] = tested on: Human betaherpesvirus 5; test: Concentration required to inhibit human cytomegalovirus HCMV-AD169 in antiviralplaque reduction assay; type: functional, organism-based
[28] = biological target: T3, Prothrombin; test: Concentration required to inhibit thrombin

SMILES | half-life [1] | IC50 [2] | Ki [3] | CCID50 [4] | IC50 [5] | also measured
CC(C)c1ccc(NC(=O)N2CCC[C@H]2C(=O)N2CC[C@H]3[C@H]2[C@H](C)C(=O)N3c2nc3cccnc3s2)cc1 | 8 h | 290 nM | 21 nM | <31 µM | 3600 nM | 
CCOC(=O)c1ccc2nc(N3C(=O)[C@@H](C)[C@@H]4[C@@H]3CCN4C(=O)[C@@H]3CCCN3C(=O)Nc3ccc(C(C)C)cc3)sc2c1 | 9 h | 350 nM | 7.4 nM | >500 µM | 5100 nM | 
CC(C)c1ccc(NC(=O)N2CCC[C@H]2C(=O)N2CC[C@H]3[C@H]2[C@H](C)C(=O)N3c2nc3ccc(CO)cc3s2)cc1 | > 20 h | 310 nM | 40 nM | 125 µM | 520 nM | 
CC(C)c1ccc(NC(=O)N2CCC[C@H]2C(=O)N2CC[C@H]3[C@H]2[C@H](C)C(=O)N3C(=O)[C@@H]2[C@H](C)[C@@H]2C)cc1 | 6 h | 300 nM | 16 nM | 219 µM |  | IC50 [6]: > 100000 nM; IC50 [7]: > 10000 nM; IC50 [8]: > 200000 nM; IC50 [9]: 10000 nM
CC(C)c1ccc(NC(=O)N2CCC[C@H]2C(=O)N2CC[C@H]3[C@H]2[C@H](C)C(=O)N3c2nc3ccc(OC(F)(F)F)cc3s2)cc1 | 11 h | 460 nM | 20 nM | >500 µM | 5300 nM | 
CC(C)c1ccc(NC(=O)N2CCC[C@H]2C(=O)N2CC[C@H]3[C@H]2[C@H](C)C(=O)N3c2nc3ccccc3s2)cc1 | > 24 h | 180 nM | 10 nM | >500 µM |  | clearance [10]: 8 mL/min/kg; clearance [11]: 60 mL/min/kg; AUC 0-infinity [12]: 9750 ng/mL/h; AUC 0-infinity [13]: 2230 ng/mL/h; AUC 0-t [14]: 9660 ng/mL/h; AUC 0-t [15]: 2210 ng/mL/h; Cmax [16]: 5480 ng/mL; Cmax [17]: 32000 ng/mL; Vd [18]: 0.8 L/kg; Vd [19]: 1.6 L/kg; half-life [20]: 1.5 h; half-life [21]: 1 h; Tmax [22]: 4.8 min; Tmax [23]: 4.8 min; bioavailability [24]: 29%; IC50 [25]: > 100000 nM; IC50 [26]: > 10000 nM; IC50 [27]: 5000 nM; IC50 [28]: > 200000 nM
